From ChEMBL document CHEMBL1208665, “Discovery of new 1,3,5-triazine scaffolds with potent activity against Mycobacterium tuberculosis H37Rv” (Eur J Med Chem, 2010)
In brackets after ≈: the same amount, converted by molar mass.

Tests used:
[1] = system: Mycobacterium tuberculosis; test: Antimycobacterial activity against Mycobacterium tuberculosis H37Rv […] after 4 weeks; format: functional
In short: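 Agar-slant dilution against H37Rv. Compounds from 1.0 mg/mL DMSO stock, two-fold serial dilutions, were incorporated into OADC-supplemented medium (2 mL/tube final) and solidified slanted. Inoculum spread on the surface, incubated 37 °C for 4 weeks. Drug-free tubes served as control. MIC is the lowest concentration giving complete growth inhibition relative to the inoculum used.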

Vero = test: Cytotoxicity against Vero cells after 24 hrs by MTS assay; format: cell-based; details: chlorocebus sabaeus, vero, 24 h
In short: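 VERO cells were seeded at 20,000/well in MEM + 10% FBS with antibiotics and left to adhere overnight at 37 °C, 5% CO₂. Compound dilutions were added in MEM + 10% FBS for 24 h, with DMSO as negative control and a known toxic compound as positive control. Read-out was MTS, 2 h, A490, with DMSO wells taken as 100% survival.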

[2] = Cytotoxicity against mouse BMDM after 48 hrs by MTS assay; format: cell-based; details: bmdm, 48 h
In short: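 Mouse femur bone marrow was flushed with DMEM + 10% FBS, 15% L-929 conditioned supernatant and non-essential amino acids. Cells were plated at 10⁵/well, medium was changed every 3rd day, and cells were used at day 5. Compounds were added in antibiotic-free FBS-DMEM for 48 h at 37 °C, 5% CO₂. Read-out was MTS, 2 h, A490, with DMSO wells taken as 100% survival.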

| Compound | MIC [1] [µg/mL] | Activity (Vero) | Activity [2] |
| --- | --- | --- | --- |
| CCNC1CN(c2nc(N3CCCCC3)nc(N3CCOC(NCC)C3)n2)CCO1 (centres undefined) | > 12.5 | – | – |
| CN(C)CCNc1nc(NCCN(C)C)nc(N2CCCc3ccccc32)n1 | > 12.5 | – | – |
| CCNc1nc(NCC)nc(N2CCCc3ccccc32)n1 | > 12.5 | – | – |
| CCNc1nc(NCC)nc(N2CCCCC2)n1 | > 12.5 | – | – |
| CC(C)(C)Nc1nc(NC(C)(C)C)nc(N2CCCCC2)n1 | > 12.5 | – | – |
| CCCNC1COCCN1c1nc(Nc2nc(SC)cc(-c3cc(OC)c(OC)c(OC)c3)n2)nc(N2CCOCC2NCCC)n1 (centres undefined) | 12.5 (≈ 18.6 µM) | – | – |
| CN(C)CCNc1nc(NCCN(C)C)nc(N2CCCCC2)n1 | > 12.5 | – | – |
| CCN(CC)CCNc1nc(NCCN(CC)CC)nc(N2CCCCC2)n1 | > 12.5 | – | – |
| O=C(NNc1nc(Nc2ccccc2)nc(N2CCCCC2)n1)c1ccncc1 | > 12.5 | – | – |
| O=C(NNc1nc(Nc2ccccc2)nc(Nc2ccccc2)n1)c1ccncc1 | > 12.5 | – | – |
| COc1ccc(-c2cc(SC)nc(Nc3nc(NCCN(C)C)nc(NCCN(C)C)n3)n2)cc1OC | 6.25 (≈ 11.8 µM) | – | – |
| CC(C)(C)Nc1nc(NNC(=O)c2ccncc2)nc(Nc2ccccc2)n1 | > 12.5 | – | – |
| NN(C(=O)c1ccncc1)c1nc(Nc2ccccc2)nc(N(N)C(=O)c2ccncc2)n1 | > 12.5 | – | – |
| CCNC1CN(c2nc(N3CCc4ccccc4C3)nc(N3CCc4ccccc4C3)n2)CCO1 (centres undefined) | 3.12 (≈ 6.62 µM) | Non-toxic | Toxic |
| CN1CCN(c2nc(N3CCc4ccccc4C3)nc(N3CCc4ccccc4C3)n2)CC1 | 6.25 (≈ 14.2 µM) | – | – |
| CC(C)Nc1nc(NC(C)C)nc(N2CCCCC2)n1 | 12.5 (≈ 44.9 µM) | – | – |
| CCCCNc1nc(NNC(=O)c2ccncc2)nc(N2CCCc3ccccc32)n1 | 6.25 (≈ 14.9 µM) | – | – |
| CC(C)(C)Nc1nc(NNC(=O)c2ccncc2)nc(N2CCCc3ccccc32)n1 | 3.12 (≈ 7.46 µM) | – | – |
| CC(C)Nc1nc(NNC(=O)c2ccncc2)nc(N2CCCc3ccccc32)n1 | 3.12 (≈ 7.71 µM) | Non-toxic | Non-toxic |
| O=C(NNc1nc(N2CCOCC2)nc(N2CCCc3ccccc32)n1)c1ccncc1 | 3.12 (≈ 7.21 µM) | Non-toxic | Non-toxic |
| O=C(NNc1nc(N2CCCCC2)nc(N2CCc3ccccc3C2)n1)c1ccncc1 | 3.12 (≈ 7.25 µM) | Non-toxic | Toxic |
| CCCCNc1nc(NNC(=O)c2ccncc2)nc(N2CCc3ccccc3C2)n1 | 3.12 (≈ 7.46 µM) | Non-toxic | Non-toxic |
| CC(C)(C)Nc1nc(NNC(=O)c2ccncc2)nc(N2CCc3ccccc3C2)n1 | 3.12 (≈ 7.46 µM) | Non-toxic | Toxic |
| CC(C)Nc1nc(NNC(=O)c2ccncc2)nc(N2CCc3ccccc3C2)n1 | 3.12 (≈ 7.71 µM) | Non-toxic | Non-toxic |
| O=C(NNc1nc(N2CCc3ccccc3C2)nc(N2CCc3ccccc3C2)n1)c1ccncc1 | 3.12 (≈ 6.52 µM) | Non-toxic | Toxic |

| Compound | MIC [1] [µg/mL] | Activity (Vero) | Activity [2] |
| --- | --- | --- | --- |
| O=C(NNc1nc(Nc2ncccn2)nc(N2CCCCC2)n1)c1ccncc1 | 3.12 (≈ 7.95 µM) | Non-toxic | Non-toxic |
| CCCCNc1nc(NNC(=O)c2ccncc2)nc(N2CCCCC2)n1 | 3.12 (≈ 8.42 µM) | Non-toxic | Non-toxic |
| CC(C)(C)Nc1nc(NNC(=O)c2ccncc2)nc(N2CCCCC2)n1 | 6.25 (≈ 16.9 µM) | – | – |
| CC(C)Nc1nc(NNC(=O)c2ccncc2)nc(N2CCCCC2)n1 | 3.12 (≈ 8.75 µM) | Non-toxic | Non-toxic |
| O=C(NNc1nc(N2CCCCC2)nc(N2CCCCC2)n1)c1ccncc1 | 6.25 (≈ 16.3 µM) | – | – |
| O=C(NNc1nc(Nc2ccccc2)nc(NC2CCCCC2)n1)c1ccncc1 | 6.25 (≈ 15.5 µM) | – | – |
| CCCCNc1nc(NNC(=O)c2ccncc2)nc(Nc2ccccc2)n1 | 6.25 (≈ 16.5 µM) | – | – |
| CC(C)Nc1nc(NNC(=O)c2ccncc2)nc(Nc2ccccc2)n1 | 6.25 (≈ 17.2 µM) | – | – |
| CCN(CC)CCNc1nc(N)nc(Nc2nc(SC)cc(-c3cc(OC)c(OC)c(OC)c3)n2)n1 | > 12.5 | – | – |
| CCNC1CN(c2nc(Nc3nc(SC)cc(-c4ccc(OC)c(OC)c4)n3)nc(N3CCOC(NCC)C3)n2)CCO1 (centres undefined) | > 12.5 | – | – |
| CCCNC1COCCN1c1nc(Nc2nc(SC)cc(-c3ccc(OC)c(OC)c3)n2)nc(N2CCOCC2NCCC)n1 (centres undefined) | > 12.5 | – | – |
| CCNC1CN(c2cc(-c3cc(OC)c(OC)c(OC)c3)nc(N)n2)CCO1 (centres undefined) | > 12.5 | – | – |
| CCCNC1COCCN1c1cc(-c2cc(OC)c(OC)c(OC)c2)nc(N)n1 (centres undefined) | > 12.5 | – | – |
| CCCCNc1cc(-c2cc(OC)c(OC)c(OC)c2)nc(N)n1 | > 12.5 | – | – |
| CCNC1CN(c2nc(N3CCCc4ccccc43)nc(N3CCCc4ccccc43)n2)CCO1 (centres undefined) | > 12.5 | – | – |
| CCCNC1COCCN1c1nc(N2CCCc3ccccc32)nc(N2CCCc3ccccc32)n1 (centres undefined) | > 12.5 | – | – |
| CC(C)(C)Nc1nc(N2CCCc3ccccc32)nc(N2CCCc3ccccc32)n1 | > 12.5 | – | – |
| CN1CCN(c2nc(N3CCCc4ccccc43)nc(N3CCCc4ccccc43)n2)CC1 | > 12.5 | – | – |
| CCN(CC)CCNc1nc(N2CCCc3ccccc32)nc(N2CCCc3ccccc32)n1 | > 12.5 | – | – |
| c1ccc2c(c1)CCCN2c1nc(N2CCOCC2)nc(N2CCCc3ccccc32)n1 | > 12.5 | – | – |
| CCCNC1COCCN1c1nc(N2CCc3ccccc3C2)nc(N2CCc3ccccc3C2)n1 (centres undefined) | > 12.5 | – | – |
| CC(C)(C)Nc1nc(N2CCc3ccccc3C2)nc(N2CCc3ccccc3C2)n1 | > 12.5 | – | – |
| CCN(CC)CCNc1nc(N2CCc3ccccc3C2)nc(N2CCc3ccccc3C2)n1 | > 12.5 | – | – |
| c1ccc2c(c1)CCN(c1nc(N3CCOCC3)nc(N3CCc4ccccc4C3)n1)C2 | > 12.5 | – | – |
| CCCNc1nc(NCCC)nc(N2CCCc3ccccc32)n1 | > 12.5 | – | – |

| Compound | MIC [1] [µg/mL] | Activity (Vero) | Activity [2] |
| --- | --- | --- | --- |
| CC(C)Nc1nc(NC(C)C)nc(N2CCCc3ccccc32)n1 | > 12.5 | – | – |
| CC(C)(C)Nc1nc(NC(C)(C)C)nc(N2CCCc3ccccc32)n1 | > 12.5 | – | – |
| CCN(CC)CCNc1nc(NCCN(CC)CC)nc(N2CCCc3ccccc32)n1 | > 12.5 | – | – |
| CCN1CCN(c2nc(Nc3nc(SC)cc(-c4ccc(OC)c(OC)c4)n3)nc(N3CCN(CC)CC3)n2)CC1 | 12.5 (≈ 21.5 µM) | – | – |
| COc1cc(-c2cc(N3CCN(C)CC3)nc(N)n2)cc(OC)c1OC | > 12.5 | – | – |
| CCCNc1nc(NCCC)nc(Nc2nc(SC)cc(-c3cc(OC)c(OC)c(OC)c3)n2)n1 | > 12.5 | – | – |
| COc1cc(-c2cc(SC)nc(Nc3nc(N4CCOCC4)nc(N4CCOCC4)n3)n2)cc(OC)c1OC | > 12.5 | – | – |
| CCCNc1nc(NCCC)nc(Nc2nc(SC)cc(-c3ccc(OC)c(OC)c3)n2)n1 | > 12.5 | – | – |
| COc1cc(-c2cc(N3CCOCC3)nc(N)n2)cc(OC)c1OC | > 12.5 | – | – |
| CCN1CCN(c2nc(Nc3nc(SC)cc(-c4cc(OC)c(OC)c(OC)c4)n3)nc(N3CCN(CC)CC3)n2)CC1 | 12.5 (≈ 20.5 µM) | – | – |
| COc1cc(-c2cc(SC)nc(Nc3nc(N4CCN(C)CC4)nc(N4CCN(C)CC4)n3)n2)cc(OC)c1OC | 12.5 (≈ 21.5 µM) | – | – |
| COc1ccc(-c2cc(SC)nc(Nc3nc(N4CCN(C)CC4)nc(N4CCN(C)CC4)n3)n2)cc1OC | > 12.5 | – | – |
| CCN(CC)CCNc1nc(NCCN(CC)CC)nc(Nc2nc(SC)cc(-c3ccc(OC)c(OC)c3)n2)n1 | 6.25 (≈ 10.7 µM) | – | – |
| COc1ccc(-c2cc(SC)nc(Nc3nc(NC(C)(C)C)nc(NC(C)(C)C)n3)n2)cc1OC | 6.25 (≈ 12.5 µM) | – | – |
| COc1ccc(-c2cc(SC)nc(Nc3nc(N4CCCCC4)nc(N4CCCCC4)n3)n2)cc1OC | > 12.5 | – | – |
| COc1ccc(-c2cc(SC)nc(Nc3nc(NC(C)C)nc(NC(C)C)n3)n2)cc1OC | 12.5 (≈ 26.6 µM) | – | – |
| COc1cc(-c2cc(SC)nc(Nc3nc(NC(C)C)nc(NC(C)C)n3)n2)cc(OC)c1OC | 3.12 (≈ 6.23 µM) | Toxic | Toxic |
| COc1ccc(-c2cc(SC)nc(Nc3nc(N4CCOCC4)nc(N4CCOCC4)n3)n2)cc1OC | > 12.5 | – | – |
| COc1cc(-c2cc(N3CCCCC3)nc(N)n2)cc(OC)c1OC | > 12.5 | – | – |
| CCN(CC)CCNc1cc(-c2cc(OC)c(OC)c(OC)c2)nc(N)n1 | > 12.5 | – | – |
| COc1cc(-c2cc(SC)nc(Nc3nc(N4CCCCC4)nc(N4CCCCC4)n3)n2)cc(OC)c1OC | 6.25 (≈ 11.3 µM) | – | – |
| CCCCNc1nc(NCCCC)nc(Nc2nc(SC)cc(-c3cc(OC)c(OC)c(OC)c3)n2)n1 | > 12.5 | – | – |
| COc1cc(-c2cc(SC)nc(Nc3nc(NC(C)(C)C)nc(NC(C)(C)C)n3)n2)cc(OC)c1OC | 3.12 (≈ 5.9 µM) | Non-toxic | Toxic |
